The target of one series is T1, HlCHIL1 protein (Humulus lupulus, UniProt A0A2U7XUH7).
T1 sequence (A0A2U7XUH7 1-214): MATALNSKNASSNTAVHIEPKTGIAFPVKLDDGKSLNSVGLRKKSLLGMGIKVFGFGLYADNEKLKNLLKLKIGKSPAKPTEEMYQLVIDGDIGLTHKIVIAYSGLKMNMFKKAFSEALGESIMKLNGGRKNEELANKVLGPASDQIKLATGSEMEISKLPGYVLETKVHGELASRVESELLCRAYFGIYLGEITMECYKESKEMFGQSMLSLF
As to the kind of experiment: Differential scanning fluorimetry. Format: binding. The conditions noted are these: for binding to CHIL1 protein (in words): wild-type HlCHIL1, differential scanning fluorimetry; for ΔTmmax: wild-type HlCHIL1, thermal shift dose-response. In a few lines: (§1)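 Purified HlCHIL protein (wild-type or point mutant), 5 μM, was mixed with Protein Thermal Shift buffer and dye. Test ligand was serially diluted from 250 μM to 0.12 μM (12 points). Melting was followed on a real-time PCR instrument. Kd and ΔTmmax were fitted from the dose–response of thermal shift against ligand concentration.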
In general terms: In DSF a fluorescence change marks the thermal transition of the protein.

The next series addresses T2, CHIL2 (Humulus lupulus, UniProt A0A2U7XUE3).
T2 sequence (A0A2U7XUE3 1-209): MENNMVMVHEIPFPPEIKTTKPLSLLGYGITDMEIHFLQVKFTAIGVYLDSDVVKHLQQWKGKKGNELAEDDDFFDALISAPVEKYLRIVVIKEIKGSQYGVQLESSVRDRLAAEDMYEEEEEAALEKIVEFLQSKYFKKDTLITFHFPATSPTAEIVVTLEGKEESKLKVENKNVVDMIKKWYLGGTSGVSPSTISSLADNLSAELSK
In words: Protein-metabolite interaction assay. The class given is binding. The conditions noted are these: same incubation conditions, 8 h at 4 °C.

For a further series, the target named is T3, CHS_H1 (Humulus lupulus, UniProt Q9FEY5).
T3 sequence (Q9FEY5 1-389): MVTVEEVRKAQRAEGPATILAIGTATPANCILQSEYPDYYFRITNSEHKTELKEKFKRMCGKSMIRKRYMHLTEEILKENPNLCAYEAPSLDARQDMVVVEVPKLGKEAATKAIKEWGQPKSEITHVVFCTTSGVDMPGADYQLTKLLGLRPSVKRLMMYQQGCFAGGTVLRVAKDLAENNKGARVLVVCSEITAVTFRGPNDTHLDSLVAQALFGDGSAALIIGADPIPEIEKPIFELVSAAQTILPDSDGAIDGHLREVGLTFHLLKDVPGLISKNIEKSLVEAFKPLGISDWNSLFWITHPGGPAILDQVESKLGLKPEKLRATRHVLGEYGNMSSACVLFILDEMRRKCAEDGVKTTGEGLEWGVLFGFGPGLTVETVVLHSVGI
In words: In vitro chalcone synthase assay, kinetic parameters, CHS_H1 alone. The class given is biochemical. The conditions noted are these: 2 μg CHS_H1; other substrate fixed: 150 μM malonyl-CoA or 40 μM p-coumaroyl-CoA. In a few lines:
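Purified recombinant CHS_H1 (2 μg) was run in standard reactions: 50 mM Tris·HCl pH 7, 0.1 mg/mL BSA, 30 °C, 60 min. One substrate was fixed (40 μM p-coumaroyl-CoA or 150 μM malonyl-CoA) while the other was varied. Products were extracted and quantified. Apparent Km came from Hanes plots; n = 3, means ± SD.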

A further series concerns the target T4, His-tagged CHIL1 (Humulus lupulus, UniProt A0A2U7XUH7).
T4 sequence (A0A2U7XUH7 1-214): T1 sequence (A0A2U7XUH7 1-214)
As to the kind of experiment: Protein-metabolite interaction assay. The class given is binding. In a few lines:
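His-tagged CHIL1 was expressed in E. coli BL21 and purified by Ni-NTA. Protein (30 μg) was incubated for 8 h at 4 °C with yeast extract (about 200 μM N/NC, 5 μM DMX) in 50 mM Tris·HCl pH 7.5 with 20% methanol. Protein was captured on MagneHis Ni beads. Bead-bound and supernatant compounds were extracted with ethyl acetate and measured by LC-QQQ-MS/MS (MRM 341.0→165.0). Beads alone were the control; n = 3.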

Another series deals with T5, CHIL1^A143F (Humulus lupulus, UniProt A0A2U7XUH7, A143F).
T5 sequence (A0A2U7XUH7 1-214 A143F): T1 sequence (A0A2U7XUH7 1-214) with A143F
In words: Differential scanning fluorimetry binding assay with CHIL1 A143F mutant. The conditions noted are these: thermal shift dose-response. In a few lines:
as §1

In the next series the target is T6, CHIL1^V139F (Humulus lupulus, UniProt A0A2U7XUH7, V139F).
T6 sequence (A0A2U7XUH7 1-214 V139F): T1 sequence (A0A2U7XUH7 1-214) with V139F
As to the kind of experiment: Differential scanning fluorimetry binding assay with CHIL1 V139F mutant. In a few lines:
as §1

Another series deals with T7, CHIL1^V139F/A143F (Humulus lupulus, UniProt A0A2U7XUH7, A143F/V139F).
T7 sequence (A0A2U7XUH7 1-214 V139F/A143F): T1 sequence (A0A2U7XUH7 1-214) with V139F, A143F
Format: binding. The conditions noted are these: thermal shift dose-response.

Substitutions are numbered along the chain they refer to.

On to `COc1cc(O)c(CC=C(C)C)c(O)c1C(=O)/C=C/c1ccc(O)cc1` [XN, 3′-prenyl-6′-O-methylchalconaringenin], for which the “binding to CHIL1 protein (in words)” value on HlCHIL1 protein was “no such binding could be detected”.

Regarding `CC(C)=CCc1c(O)cc(O)c2c1O[C@H](c1ccc(O)cc1)CC2=O` [8PN, 8-prenylnaringenin], on HlCHIL1 protein, the “binding to CHIL1 protein (in words)” value is listed as “no such binding could be detected”. On CHIL2, the “CHIL2-associated compound (in words)” value is on record as “no CHIL2-associated DMX or 8PN were detected”.

Consider `CC(C)=CCc1c(O)cc2c(c1O)C(=O)C[C@@H](c1ccc(O)cc1)O2` [6PN, 6-prenylnaringenin], for which the “binding to CHIL1 protein (in words)” value at HlCHIL1 protein is “no such binding could be detected”.

What is called Km is the substrate concentration at which the rate is half of its maximum. For `CC(C)(COP(=O)(O)OP(=O)(O)OC[C@H]1O[C@@H](n2cnc3c(N)ncnc32)[C@H](O)[C@@H]1OP(=O)(O)O)[C@@H](O)C(=O)NCCC(=O)NCCSC(=O)CC(=O)O` [Malonyl-CoA], at CHS_H1, the Kcat stood at 0.24 ± 0.03 s^−1 × 10^−3 and the Km was 10.1 ± 2.99 µM.

Usually Kd stands for the equilibrium constant for the complex coming apart. On to `CCCCCCCCCCCCCC(=O)O` [myristic acid], for which, at HlCHIL1 protein, the Kd came to 3.45 µM and the ΔTmmax was determined as 3.55 °C.

On to `CCCCCCCCCCCC(=O)O` [lauric acid], for which the ΔTmmax on HlCHIL1 protein was 5.0 °C.

Turning to `O=C1C[C@@H](c2ccc(O)cc2)Oc2cc(O)cc(O)c21` [N, naringenin], the “binding to CHIL1 protein (in words)” value on HlCHIL1 protein is listed as “no such binding could be detected”.

In the case of `CC(C)(COP(=O)(O)OP(=O)(O)OC[C@H]1O[C@@H](n2cnc3c(N)ncnc32)[C@H](O)[C@@H]1OP(=O)(O)O)[C@@H](O)C(=O)NCCC(=O)NCCSC(=O)/C=C/c1ccc(O)cc1` [p-Coumaroyl-CoA], on CHS_H1, the Kcat was found to be 0.21 ± 0.02 s^−1 × 10^−3 and the Km stood at 4.82 ± 0.99 µM.

On to `CC(C)=CCc1c(O)cc(O)c(C(=O)/C=C/c2ccc(O)cc2)c1O` [DMX, demethylxanthohumol], for which, at His-tagged CHIL1 (incubation 8 h at 4 °C with yeast extract (DMX/6PN/8PN)), the “enrichment of DMX levels by CHIL1 protein (bound vs solution)” value is 14.2 fold. For the same compound, on His-tagged CHIL1 (incubation 8 h at 4 °C, n = 3), the “ratio of (DMX)/(total DMX) in CHIL1-bound chemical mixture” value came out at 19.7%. Also, the “ratio of (DMX)/(total DMX) in solution” value at His-tagged CHIL1 (supernatant, incubation 8 h at 4 °C) is recorded as 1.39%. The ΔTmmax at CHIL1^A143F was 10.87 °C; on CHIL1^V139F (CHIL1^V139F, thermal shift dose-response), 10.15 °C; on HlCHIL1 protein, 10.23 °C; on CHIL1^V139F/A143F, 5.26 °C. For the same compound, the Kd at CHIL1^V139F was 10 µM; on HlCHIL1 protein it was 25.1 µM. Also, the “CHIL2-associated compound (in words)” value on CHIL2 is “no CHIL2-associated DMX or 8PN were detected”.

The values above are taken from article PMC5984530 (Proceedings of the National Academy of Sciences of the …, 2018).
